In ChEMBL document CHEMBL1137712, “Antidyslipidemic and antioxidative activities of 8-hydroxyquinoline derived novel keto-enamine Schiffs bases” (Eur J Med Chem, 2009):
The source made the active and inactive calls. No cut-off for these calls is given here.

Legend:
Rattus norvegicus [1] = test: Antidyslipidemic activity against triton-induced hyperlipidemia in Charles Foster rat assessed as reduction in triglyceride level at 100 mg/kg, po after 18 hrs by spectrophotometry relative to control; type: functional
Procedure, shortened: (§1)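 Male adult Charles Foster rats (200–225 g), six per group. Triton WR-1339 400 mg/kg ip with simultaneous oral dosing at 100 mg/kg in 0.2% w/v gum acacia suspension; diet withdrawn; vehicle controls. At 18 h, thiopentone anaesthesia, retro-orbital blood into EDTA, plasma diluted 1:3 in saline; Tc, Tg, Pl by standard enzymatic kits; Student's t-test versus triton group, P<0.05.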

Rattus norvegicus [2] = test: Antidyslipidemic activity against triton-induced hyperlipidemia in Charles Foster rat assessed as reduction in total cholesterol level at 100 mg/kg, po after 18 hrs by spectrophotometry relative to control; type: functional; procedure, shortened: as §1
Rattus norvegicus [3] = test: Antidyslipidemic activity against triton-induced hyperlipidemia in Charles Foster rat assessed as reduction in phospholipid level at 100 mg/kg, po after 18 hrs by spectrophotometry relative to control; type: functional; procedure, shortened: as §1
Rattus norvegicus [4] = test: Antidyslipidemic activity in Charles Foster rat hyperlipidemia model assessed as suppression of triton-induced post heparin lipolytic activity at 100 mg/kg, po after 18 hrs by spectrophotometry relative to control; type: functional
Procedure, shortened: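 Post-heparin lipolytic activity in plasma of male Charles Foster rats given triton WR-1339 400 mg/kg ip plus oral dose 100 mg/kg in gum acacia, six per group, sampled at 18 h; assayed spectrophotometrically per Wing and Robinson, expressed as nmol free fatty acid formed/h/ml plasma; triton group compared with control, treated with triton group.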

[5] = Antioxidant activity assessed as inhibition of xanthine-xanthine oxidase generated superoxide anion radical production at 200 ug/ml by spectrophotometry; type: functional; design: scale not given: the % may be the effect or the level left
Procedure, shortened: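 Superoxide generated by xanthine, xanthine oxidase 0.04 U and nitroblue tetrazolium in 100 mM phosphate buffer pH 8.2, with or without compound sonicated in buffer; 37 °C for 30 min, stopped with glacial acetic acid; formazan read at 560 nm, percent inhibition from absorption coefficient 7.2 × 10³ M/cm; allopurinol reference.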

[6] = Antioxidant activity assessed as inhibition non-enzymatic reactants generated hydroxyl radical production at 200 ug/ml by spectrophotometry; type: functional; design: scale not given: the % may be the effect or the level left
Procedure, shortened: (§2)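 Hydroxyl radicals generated non-enzymically from deoxyribose 2.8 mM, FeSO4 2 mM, sodium ascorbate 2.0 mM and H2O2 2.8 mM in 50 mM KH2PO4 pH 7.4, with or without compound, 37 °C for 90 min; MDA measured spectrophotometrically by thiobarbituric acid method, with reference samples and reagent blanks; mannitol reference.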

[7] = Antioxidant activity assessed as inhibition microsomal lipid peroxidation at 200 ug/ml by thiobarbituric acid test; type: functional; design: scale not given: the % may be the effect or the level left; conditions: Microsome
[8] = Antioxidant activity assessed as inhibition of xanthine-xanthine oxidase generated superoxide anion radical production at 20 ug/ml by spectrophotometry; type: functional; design: scale not given: the % may be the effect or the level left
Procedure, shortened: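 Superoxide generated enzymatically with xanthine, xanthine oxidase (0.04 U) and nitroblue tetrazolium in 100 mM phosphate buffer, pH 8.2, with or without test sample. Samples sonicated in phosphate buffer before use. Incubated 30 min at 37 °C, then stopped with glacial acetic acid. Formazan read at 560 nm. Percent inhibition calculated using formazan absorption coefficient 7.2 × 10³ M/cm.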

Vero = test: Cytotoxicity against african green monkey Vero cells; type: cell-based; conditions: chlorocebus sabaeus
[9] = Cytotoxicity against primary osteoblast cells; type: cell-based
[10] = Antioxidant activity assessed as inhibition microsomal lipid peroxidation at 100 ug/ml by thiobarbituric acid test; type: functional; design: scale not given: the % may be the effect or the level left; conditions: Microsome
[11] = Antioxidant activity assessed as inhibition non-enzymatic reactants generated hydroxyl radical production at 100 ug/ml by spectrophotometry; type: functional; design: scale not given: the % may be the effect or the level left; procedure, shortened: as §2

Compound	Activity (Rattus norvegicus [1])	Activity (Rattus norvegicus [2])	Activity (Rattus norvegicus [3])	Activity (Rattus norvegicus [4])	Activity [5]	Activity [6]	Activity [7]	Activity [8]	Activity (Vero)	Activity [9]	Activity [10]	Activity [11]
CC(C)CCCCN/C=C1/C=C(C=O)c2cccnc2C1=O	Active	Active	Active	5%	inactive	inactive	inactive					
Cc1ccc(C)c(OCCCC(C)(C)C(=O)O)c1 [GEMFIBROZIL]	38%	36%	34%	27%								
CC(C)(C)N/C=C1/C=C(C=O)c2cccnc2C1=O	Active	Active	Active	5%	Active	Active	Active					
Oc1ncnc2[nH]ncc12								84%				
CCN/C=C1/C=C(C=O)c2cccnc2C1=O	Active	Active	Active	5%	Active	Active	Active					
CN/C=C1/C=C(C=O)c2cccnc2C1=O	24%	26%	25%	5%	Active	Active	Active		Non-toxic	Non-toxic		
Cc1c(C)c2c(c(C)c1O)CC[C@@](C)(CCC[C@H](C)CCC[C@H](C)CCCC(C)C)O2											47%	
CC(C)N/C=C1/C=C(C=O)c2cccnc2C1=O	Active	Active	Active	5%	47%	38%	35%					
O=CC1=C/C(=C/NCCN2CCOCC2)C(=O)c2ncccc21	Active	Active	Active	5%	inactive	inactive	inactive					
O=CC1=C/C(=C/NCc2ccccc2)C(=O)c2ncccc21				5%	Active	Active	Active					
OC[C@@H](O)[C@@H](O)[C@H](O)[C@H](O)CO												50%
O=CC1=C/C(=C/NCCCN2CCOCC2)C(=O)c2ncccc21	Active	Active	Active	5%	inactive	inactive	inactive					
Cc1ccc(N/C=C2/C=C(C=O)c3cccnc3C2=O)cc1	25%	23%	18%	5%	44%	36%	41%					
